Results from ChEMBL document CHEMBL1122331, “Conformational effects on the activity of drugs. 10. Synthesis, conformation, and pharmacological properties of 1-(2,5-dimethoxyphenyl)-2-aminoethanols and their morpholine analogues” (J Med Chem, 1983).

Legend:
[1] = target: T1, Adrenergic receptor alpha-1 (Rattus norvegicus) (UniProt P15823+P23944+P43140); experiment: (§1) Tested for alpha adrenergic receptor agonistic activity on isolated rat vas deferens; type: functional, tissue-based
Outline: (§2)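 Isolated rat vas deferens; contractions recorded isometrically with a force-displacement transducer.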

[2] = target: T2, Adrenergic receptor alpha-1 (Rattus norvegicus, UniProt P15823+P23944+P43140); experiment: as §1; type: functional, tissue-based; outline: as §2
T2 sequence (P15823 whole entry): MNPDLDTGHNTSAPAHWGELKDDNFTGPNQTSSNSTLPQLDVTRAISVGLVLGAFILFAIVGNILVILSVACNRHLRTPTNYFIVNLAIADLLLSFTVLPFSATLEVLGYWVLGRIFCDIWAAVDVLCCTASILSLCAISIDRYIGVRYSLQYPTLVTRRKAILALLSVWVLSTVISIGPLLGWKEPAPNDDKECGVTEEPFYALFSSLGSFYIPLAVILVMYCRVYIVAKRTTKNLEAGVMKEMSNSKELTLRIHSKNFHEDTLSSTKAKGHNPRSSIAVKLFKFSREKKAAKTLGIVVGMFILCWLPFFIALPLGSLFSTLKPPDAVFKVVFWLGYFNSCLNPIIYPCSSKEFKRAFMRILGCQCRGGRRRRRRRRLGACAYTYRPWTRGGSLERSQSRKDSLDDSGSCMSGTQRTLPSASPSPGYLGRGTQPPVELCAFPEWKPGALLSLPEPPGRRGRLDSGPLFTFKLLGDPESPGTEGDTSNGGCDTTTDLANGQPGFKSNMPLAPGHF
T2 sequence (P23944 whole entry): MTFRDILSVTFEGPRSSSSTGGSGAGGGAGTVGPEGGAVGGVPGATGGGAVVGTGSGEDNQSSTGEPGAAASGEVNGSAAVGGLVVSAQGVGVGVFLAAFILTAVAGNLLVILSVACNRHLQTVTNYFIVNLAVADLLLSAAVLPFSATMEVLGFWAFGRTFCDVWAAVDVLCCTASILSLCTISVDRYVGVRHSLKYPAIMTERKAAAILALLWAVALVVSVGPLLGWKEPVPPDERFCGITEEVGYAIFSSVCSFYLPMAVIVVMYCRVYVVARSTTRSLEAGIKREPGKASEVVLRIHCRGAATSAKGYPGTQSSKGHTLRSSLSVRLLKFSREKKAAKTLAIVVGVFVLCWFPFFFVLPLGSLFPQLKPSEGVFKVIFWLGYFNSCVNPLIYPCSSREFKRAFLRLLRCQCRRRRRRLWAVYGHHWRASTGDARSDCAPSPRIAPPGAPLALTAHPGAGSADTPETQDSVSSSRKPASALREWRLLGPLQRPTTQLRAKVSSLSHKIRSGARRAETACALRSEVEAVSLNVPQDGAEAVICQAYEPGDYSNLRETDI
T2 sequence (P43140 whole entry): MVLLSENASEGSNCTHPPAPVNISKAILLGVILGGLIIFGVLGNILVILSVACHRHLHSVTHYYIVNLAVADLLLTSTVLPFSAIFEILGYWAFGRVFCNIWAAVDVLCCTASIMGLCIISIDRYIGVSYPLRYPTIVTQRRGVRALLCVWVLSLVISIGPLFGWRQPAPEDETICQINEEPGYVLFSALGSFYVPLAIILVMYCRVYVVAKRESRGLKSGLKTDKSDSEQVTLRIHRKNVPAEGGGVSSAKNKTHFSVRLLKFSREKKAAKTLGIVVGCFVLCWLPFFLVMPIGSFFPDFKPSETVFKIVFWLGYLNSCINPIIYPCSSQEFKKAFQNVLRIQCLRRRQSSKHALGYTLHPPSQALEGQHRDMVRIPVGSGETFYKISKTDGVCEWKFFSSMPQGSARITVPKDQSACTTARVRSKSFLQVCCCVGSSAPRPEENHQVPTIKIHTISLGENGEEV

[3] = target: T1, Adrenergic receptor alpha-1 (Rattus norvegicus); experiment: (§3) Tested for Alpha adrenergic receptor antagonistic activity on isolated rat vas deferens; type: functional, tissue-based; outline: as §2
Adrenergic receptor beta [4] = target: T3, Adrenergic receptor beta (Homo sapiens, UniProt P08588+P07550+P13945); experiment: Inhibition of beta adrenergic receptor on isolated guinea pig atria against isoprenaline at 4E-8M; parameters: species or system Cavia porcellus; settings: target entry is the homologue from another species
Adrenergic receptor beta [5] = target: T3, Adrenergic receptor beta; settings: Cavia porcellus
[6] = target: T2, Adrenergic receptor alpha-1; experiment: as §3; type: functional, tissue-based; outline: as §2
[7] = target: T1, Adrenergic receptor alpha-1 (Rattus norvegicus); settings: Vas deferens
[8] = target: T1, Adrenergic receptor alpha-1 (Rattus norvegicus); settings: Vas deferens; remark: listed apart in the source

| SMILES | pA2-pA10 [3] | pA10 [3] | pA2 [6] | further results |
| --- | --- | --- | --- | --- |
| CNCC(O)c1cc(OC)ccc1OC (stereo not drawn) |  |  |  | pA10 [1]: 3.16; pD2 [1]: 5.22; pD10 [1]: 6.07; pA2 [2]: 3.91 |
| COc1ccc(OC)c(C(O)CNC(C)C)c1 (stereo not drawn) | 0.26 | 2.48 |  | pA2 (Adrenergic receptor beta [4]): 4.77; pA10 (Adrenergic receptor beta [5]): 4.08 |
| COc1ccc(OC)c(C2CN(C(C)C)CCO2)c1 (stereo not drawn) | 0.19 | 2.95 | 3.14 |  |
| COc1ccc(OC)c(C2CN(C)CCO2)c1 (stereo not drawn) | 0.76 | 2.85 | 3.61 |  |
| COc1ccc(OC)c(C(O)CN)c1 (stereo not drawn) [DESGLYMIDODRINE] | 0.74 | 3.3 | 4.04 | pD10 [7]: 6; pD2 [8]: 5.15 |
| COc1ccc(OC)c(C(O)C(C)N)c1 (stereo not drawn) |  |  |  | pD10 [7]: 5.61; pD2 [8]: 4.42 |
| COc1ccc(OC)c(C2CNCCO2)c1 (stereo not drawn) | 0.45 | 2.95 | 3.4 |  |
| Cc1ccc(N(CC2=NCCN2)c2cccc(O)c2)cc1 |  |  |  | pA10 [1]: 6.02 |
| COc1ccc(OC)c(C2OCCNC2C)c1 (stereo not drawn) | 0.27 | 3.2 | 3.48 |  |
